Measurements as given in ChEMBL document CHEMBL2177092, “Phosphoramidate ProTides of the anticancer agent FUDR successfully deliver the preformed bioactive monophosphate in cells and confer advantage over the parent nucleoside” (J Med Chem, 2011).
pIC50: −log10 of the molar value.

tested on: CCRF-CEM; assay: Ratio of IC50 for human CEM cells expressing human ENT1 transporter in presence of NBMPR to IC50 for human CEM cells expressing human ENT1 transporter; assay type: functional; details: not given
Outline: (§1)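 Human T-lymphocyte CEM cells with (CEM/hEnt-1) or lacking (CEM/hEnt-0) the hENT1 transporter were seeded at 60 000 cells/well with graded compound concentrations. Transporter-inhibition runs added dipyridamole (10 μM) or NBMPR (10 μM) to CEM/hEnt-1 cells. […] Ratios are formed against untreated CEM/hEnt-1 IC50. Mean of 2–4 experiments.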

Compound	Ratio IC50
CC(C)(NP(=O)(OC[C@H]1O[C@@H](n2cc(F)c(=O)[nH]c2=O)C[C@@H]1O)Oc1cccc2ccccc12)C(=O)OCc1ccccc1 (mixture of isomers)	2
CCOC(=O)C(C)(C)NP(=O)(OC[C@H]1O[C@@H](n2cc(F)c(=O)[nH]c2=O)C[C@@H]1O)Oc1cccc2ccccc12 (mixture of isomers)	2

tested on: CCRF-CEM; assay: Ratio of IC50 for human CEM cells expressing human ENT1 transporter in presence of dipyridamole to IC50 for human CEM cells expressing human ENT1 transporter; assay type: functional; details: not given; outline: as §1

Compound	Ratio IC50
CC(C)(NP(=O)(OC[C@H]1O[C@@H](n2cc(F)c(=O)[nH]c2=O)C[C@@H]1O)Oc1cccc2ccccc12)C(=O)OCc1ccccc1 (mixture of isomers)	2
CCOC(=O)C(C)(C)NP(=O)(OC[C@H]1O[C@@H](n2cc(F)c(=O)[nH]c2=O)C[C@@H]1O)Oc1cccc2ccccc12 (mixture of isomers)	2

tested on: CCRF-CEM; assay: Ratio of IC50 for ENT1 transporter-deficient human CEM cells to IC50 for human CEM cells expressing human ENT1 transporter after 72 hrs by cell counting; assay type: functional; details: not given; outline: as §1

Compound	Ratio IC50
CC(C)(NP(=O)(OC[C@H]1O[C@@H](n2cc(F)c(=O)[nH]c2=O)C[C@@H]1O)Oc1cccc2ccccc12)C(=O)OCc1ccccc1 (mixture of isomers)	7
CCOC(=O)C(C)(C)NP(=O)(OC[C@H]1O[C@@H](n2cc(F)c(=O)[nH]c2=O)C[C@@H]1O)Oc1cccc2ccccc12 (mixture of isomers)	7

tested on: CCRF-CEM; assay: Cytostatic activity against human CEM cells expressing human ENT1 transporter after 72 hrs by cell counting in presence of NBMPR; assay type: functional, cell-based; details: not given
Outline: (§2)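 CEM/hEnt-1 cells with 10 μM dipyridamole or 10 μM NBMPR added alongside graded compound levels, in DMEM with 10% FBS, 10 mM Hepes and 1 mM sodium pyruvate at 37 °C under 5% CO2. Seeded at 60 000 cells/well, counted by Coulter counter after 3 days.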

Compound	pIC50
CC(C)(NP(=O)(OC[C@H]1O[C@@H](n2cc(F)c(=O)[nH]c2=O)C[C@@H]1O)Oc1cccc2ccccc12)C(=O)OCc1ccccc1 (mixture of isomers)	6.55
CCOC(=O)C(C)(C)NP(=O)(OC[C@H]1O[C@@H](n2cc(F)c(=O)[nH]c2=O)C[C@@H]1O)Oc1cccc2ccccc12 (mixture of isomers)	6.21

tested on: CCRF-CEM; assay: Cytostatic activity against human CEM cells expressing human ENT1 transporter after 72 hrs by cell counting in presence of dipyridamole; assay type: functional, cell-based; details: not given; outline: as §2

Compound	pIC50
CC(C)(NP(=O)(OC[C@H]1O[C@@H](n2cc(F)c(=O)[nH]c2=O)C[C@@H]1O)Oc1cccc2ccccc12)C(=O)OCc1ccccc1 (mixture of isomers)	6.80
CCOC(=O)C(C)(C)NP(=O)(OC[C@H]1O[C@@H](n2cc(F)c(=O)[nH]c2=O)C[C@@H]1O)Oc1cccc2ccccc12 (mixture of isomers)	6.28

tested on: CCRF-CEM; assay: Cytostatic activity against human CEM cells expressing human ENT1 transporter after 72 hrs by cell counting; assay type: functional, cell-based; details: not given
Outline: (§3)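 Suspension leukemia cells in DMEM with 10% FBS, 10 mM Hepes and 1 mM sodium pyruvate at 37 °C under 5% CO2. Seeded at 60 000 cells/well with graded compound levels. Grown 48 h (L1210) or 72 h (CEM), then counted by Coulter counter. […] Mean ± SD of two to four independent experiments.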

Compound	pIC50
CC(C)(NP(=O)(OC[C@H]1O[C@@H](n2cc(F)c(=O)[nH]c2=O)C[C@@H]1O)Oc1cccc2ccccc12)C(=O)OCc1ccccc1 (mixture of isomers)	7.30
CCOC(=O)C(C)(C)NP(=O)(OC[C@H]1O[C@@H](n2cc(F)c(=O)[nH]c2=O)C[C@@H]1O)Oc1cccc2ccccc12 (mixture of isomers)	6.68

tested on: CCRF-CEM; assay: Cytostatic activity against ENT1 transporter-deficient human CEM cells after 72 hrs by cell counting; assay type: functional, cell-based; details: not given; outline: as §3

Compound	pIC50
CC(C)(NP(=O)(OC[C@H]1O[C@@H](n2cc(F)c(=O)[nH]c2=O)C[C@@H]1O)Oc1cccc2ccccc12)C(=O)OCc1ccccc1 (mixture of isomers)	6.40
CCOC(=O)C(C)(C)NP(=O)(OC[C@H]1O[C@@H](n2cc(F)c(=O)[nH]c2=O)C[C@@H]1O)Oc1cccc2ccccc12 (mixture of isomers)	5.85

tested on: L1210; assay: Ratio of IC50 for Mycoplasma hyorhinis-infected mouse L1210 cells to IC50 for mouse L1210/0 cells after 48 hrs by cell counting; assay type: functional; details: not given
Outline: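 Murine L1210/0 cells were compared with L1210/TK cells, selected for resistance to 5-bromo-2'-dUrd, and with L1210.Hyor cells, chronically infected with Mycoplasma hyorhinis. Cells were grown in DMEM with 10% FBS, 10 mM Hepes and 1 mM pyruvate at 37 °C and 5% CO2, then seeded at 60 000 cells/well with compound. They were Coulter-counted after 48 h. […] Mean of 2–4 experiments.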

Compound	Ratio IC50
CC(C)(NP(=O)(OC[C@H]1O[C@@H](n2cc(F)c(=O)[nH]c2=O)C[C@@H]1O)Oc1cccc2ccccc12)C(=O)OCc1ccccc1 (mixture of isomers)	2.4
CCOC(=O)C(C)(C)NP(=O)(OC[C@H]1O[C@@H](n2cc(F)c(=O)[nH]c2=O)C[C@@H]1O)Oc1cccc2ccccc12 (mixture of isomers)	3

tested on: L1210; assay: Cytostatic activity against Mycoplasma hyorhinis-infected mouse L1210 cells after 48 hrs by cell counting; assay type: functional, cell-based; details: L1210, 48 h
Outline: (§4)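 Suspension leukemia cells in DMEM with 10% FBS, 10 mM Hepes and 1 mM sodium pyruvate at 37 °C under 5% CO2. Seeded at 60 000 cells/well with graded compound levels. Grown 48 h (L1210) or 72 h (CEM), then counted by Coulter counter. Mean ± SD of two to four independent experiments.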

Compound	pIC50
CC(C)(NP(=O)(OC[C@H]1O[C@@H](n2cc(F)c(=O)[nH]c2=O)C[C@@H]1O)Oc1cccc2ccccc12)C(=O)OCc1ccccc1 (mixture of isomers)	7.35
CCOC(=O)C(C)(C)NP(=O)(OC[C@H]1O[C@@H](n2cc(F)c(=O)[nH]c2=O)C[C@@H]1O)Oc1cccc2ccccc12 (mixture of isomers)	6.77

tested on: HeLa; assay: Cytostatic activity against human HeLa cells […] by cell counting; assay type: functional, cell-based; details: not given

Compound	pIC50
CC(C)(NP(=O)(OC[C@H]1O[C@@H](n2cc(F)c(=O)[nH]c2=O)C[C@@H]1O)Oc1cccc2ccccc12)C(=O)OCc1ccccc1 (mixture of isomers)	7.11
CCOC(=O)C(C)(C)NP(=O)(OC[C@H]1O[C@@H](n2cc(F)c(=O)[nH]c2=O)C[C@@H]1O)Oc1cccc2ccccc12 (mixture of isomers)	6.70

tested on: HeLa; assay: Cytostatic activity against thymidine-kinase deficient human HeLa cells […]; assay type: functional, cell-based; details: not given

Compound	pIC50
CC(C)(NP(=O)(OC[C@H]1O[C@@H](n2cc(F)c(=O)[nH]c2=O)C[C@@H]1O)Oc1cccc2ccccc12)C(=O)OCc1ccccc1 (mixture of isomers)	5.51
CCOC(=O)C(C)(C)NP(=O)(OC[C@H]1O[C@@H](n2cc(F)c(=O)[nH]c2=O)C[C@@H]1O)Oc1cccc2ccccc12 (mixture of isomers)	5.49

tested on: CCRF-CEM; assay: Cytostatic activity against thymidine-kinase deficient human CEM cells after 72 hrs by cell counting; assay type: functional, cell-based; details: not given; outline: as §4

Compound	pIC50
CC(C)(NP(=O)(OC[C@H]1O[C@@H](n2cc(F)c(=O)[nH]c2=O)C[C@@H]1O)Oc1cccc2ccccc12)C(=O)OCc1ccccc1 (mixture of isomers)	5.62
CCOC(=O)C(C)(C)NP(=O)(OC[C@H]1O[C@@H](n2cc(F)c(=O)[nH]c2=O)C[C@@H]1O)Oc1cccc2ccccc12 (mixture of isomers)	5.16

tested on: CCRF-CEM; assay: Cytostatic activity against human CEM/0 cells after 72 hrs by cell counting; assay type: functional, cell-based; details: not given; outline: as §3

Compound	pIC50
CC(C)(NP(=O)(OC[C@H]1O[C@@H](n2cc(F)c(=O)[nH]c2=O)C[C@@H]1O)Oc1cccc2ccccc12)C(=O)OCc1ccccc1 (mixture of isomers)	6.80
CCOC(=O)C(C)(C)NP(=O)(OC[C@H]1O[C@@H](n2cc(F)c(=O)[nH]c2=O)C[C@@H]1O)Oc1cccc2ccccc12 (mixture of isomers)	6.44

tested on: not listed separately; assay: Cytostatic activity against mouse L1210/0 cells after 48 hrs by cell counting; assay type: functional, cell-based; details: L1210/0, 48 h; outline: as §4

Compound	pIC50
CC(C)(NP(=O)(OC[C@H]1O[C@@H](n2cc(F)c(=O)[nH]c2=O)C[C@@H]1O)Oc1cccc2ccccc12)C(=O)OCc1ccccc1 (mixture of isomers)	7.72
CCOC(=O)C(C)(C)NP(=O)(OC[C@H]1O[C@@H](n2cc(F)c(=O)[nH]c2=O)C[C@@H]1O)Oc1cccc2ccccc12 (mixture of isomers)	7.25

tested on: L1210; assay: Cytostatic activity against thymidine-kinase deficient mouse L1210 cells after 48 hrs by cell counting; assay type: functional, cell-based; details: L1210, 48 h; outline: as §4

Compound	pIC50
CC(C)(NP(=O)(OC[C@H]1O[C@@H](n2cc(F)c(=O)[nH]c2=O)C[C@@H]1O)Oc1cccc2ccccc12)C(=O)OCc1ccccc1 (mixture of isomers)	6.89
CCOC(=O)C(C)(C)NP(=O)(OC[C@H]1O[C@@H](n2cc(F)c(=O)[nH]c2=O)C[C@@H]1O)Oc1cccc2ccccc12 (mixture of isomers)	6.09
